In ChEMBL document CHEMBL4425113, “Chromenopyrazole, a Versatile Cannabinoid Scaffold with in Vivo Activity in a Model of Multiple Sclerosis” (J Med Chem, 2016):
The source made the active and inactive calls. No cut-off for these calls is given here.

Key:
Homo sapiens = organism: Homo sapiens; test: Selectivity ratio of Ki for human CB1 receptor to Ki for human CB2 receptor
In short: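 Membranes from cells transfected with hCB1 (8 μg/well; Tris 50 mM, MgCl2 5 mM, EDTA 2.5 mM, BSA 0.5 mg/mL, pH 7.4) or hCB2 (4 μg/well; EGTA 2.5 mM, BSA 1 mg/mL, pH 7.5); [3H]CP55940, 90 min at 30 °C. […] Nonspecific binding 10 μM WIN55212-2; GF/C filtration, scintillation; ≥3 experiments in triplicate.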

Cannabinoid receptor 2 [1] = target: T1, Cannabinoid receptor 2 (Homo sapiens, UniProt P34972); test: Antagonist activity at human CB2 receptor expressed in HEK293 cell membranes assessed as inhibition of CP55940-mediated suppression of forskolin-stimulated cAMP accumulation at 200 nM after 60 mins by HTRF assay; assay type: functional, cell-based
T1 sequence (P34972 whole entry): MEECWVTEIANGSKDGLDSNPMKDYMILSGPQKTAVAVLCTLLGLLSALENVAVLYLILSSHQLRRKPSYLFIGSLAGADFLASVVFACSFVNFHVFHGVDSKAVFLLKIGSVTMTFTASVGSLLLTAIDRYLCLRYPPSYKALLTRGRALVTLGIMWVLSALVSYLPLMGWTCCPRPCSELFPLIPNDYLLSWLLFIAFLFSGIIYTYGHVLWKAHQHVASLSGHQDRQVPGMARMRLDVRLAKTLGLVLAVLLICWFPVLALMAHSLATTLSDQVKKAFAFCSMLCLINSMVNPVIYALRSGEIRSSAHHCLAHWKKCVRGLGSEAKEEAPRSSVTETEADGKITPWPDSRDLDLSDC

Cannabinoid receptor 2 [2] = target: T1, Cannabinoid receptor 2; test: Displacement of [3H]-CP55940 from human CB2 receptor expressed in HEK293 cell membranes after 90 mins by liquid scintillation counting method
Cannabinoid receptor 1 = Cannabinoid receptor 1 (Homo sapiens, UniProt P21554); test: biochemical; assay type: cell-based, HEK293
Sequence of Cannabinoid receptor 1 (P21554 whole entry): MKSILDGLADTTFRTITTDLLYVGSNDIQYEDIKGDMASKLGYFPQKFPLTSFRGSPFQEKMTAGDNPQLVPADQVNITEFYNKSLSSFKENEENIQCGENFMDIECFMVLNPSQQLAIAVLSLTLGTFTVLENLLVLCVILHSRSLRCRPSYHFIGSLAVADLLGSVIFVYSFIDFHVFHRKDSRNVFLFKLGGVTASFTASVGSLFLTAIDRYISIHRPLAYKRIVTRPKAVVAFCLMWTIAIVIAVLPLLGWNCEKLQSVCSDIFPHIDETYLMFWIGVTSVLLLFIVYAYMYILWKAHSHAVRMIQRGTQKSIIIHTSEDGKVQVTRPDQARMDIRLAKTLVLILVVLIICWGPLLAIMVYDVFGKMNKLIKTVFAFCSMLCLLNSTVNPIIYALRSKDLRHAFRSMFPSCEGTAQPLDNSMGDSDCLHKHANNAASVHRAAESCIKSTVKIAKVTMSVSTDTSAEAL

Cannabinoid receptor 2 [3] = target: T1, Cannabinoid receptor 2; test: Antagonist activity at human CB2 receptor expressed in HEK293 cell membranes assessed as inhibition of CP55940-mediated suppression of forskolin-stimulated cAMP accumulation at 1 uM after 60 mins by HTRF assay; assay type: functional, cell-based
Cannabinoid receptor 2 [4] = target: T1, Cannabinoid receptor 2; test: Agonist activity at human CB2 receptor expressed in HEK293 cell membranes assessed as inhibition of forskolin-stimulated cAMP accumulation after 60 mins by HTRF assay; assay type: functional, cell-based
Cannabinoid receptor 2 [5] = target: T1, Cannabinoid receptor 2; test: Agonist activity at human CB2 receptor expressed in HEK293 cell membranes assessed as inhibition of forskolin-stimulated cAMP accumulation at 200 nM after 60 mins by HTRF assay; assay type: functional, cell-based
In short: (§1)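 HEK293 cells stably expressing hCB2, 5.000 cells/well, forskolin-stimulated; Lance-Ultra TR-FRET cAMP kit, 60 min room temperature with HTRF reagents; 665/620 nm ratio converted to cAMP via standard curve; forskolin level set to 100%.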

Cannabinoid receptor 2 [6] = target: T1, Cannabinoid receptor 2; test: Agonist activity at human CB2 receptor expressed in HEK293 cell membranes assessed as induction of [35S]-GTPgammaS binding after 60 mins by liquid scintillation spectrometric method; assay type: functional
[7] = Binding affinity to PDEA modified AGP (unknown origin) at 40 uM by surface plasmon resonance method; assay type: ADME; settings: human, isolated protein
Mus musculus = test: Antiinflammatory activity in TMEV-induced SJL/J mouse demyelinating disease model assessed as reduction of microglial activation by measuring […] in Iba-1 expression at 5 mg/kg, ip administered for 7 days by fluorescence assay; assay type: functional, organism-based
In short: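 Female SJL/J mice, 12 weeks, inoculated intracerebrally (right hemisphere) with TMEV DA strain; sham get vehicle. Compound 5 mg/kg i.p. daily for 7 days, vehicle 10% DMSO in PBS. Perfused brains PFA-fixed; sections stained anti-Iba1 (1:1,000) plus Alexa secondary; confocal fluorescence intensity, 6 sections/animal, ≥5 animals/group; Kruskal–Wallis test.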

Cannabinoid receptor 2 [8] = target: T1, Cannabinoid receptor 2; test: Agonist activity at human CB2 receptor expressed in HEK293 cell membranes assessed as inhibition of forskolin-stimulated cAMP accumulation at 1 uM after 60 mins by HTRF assay; assay type: functional, cell-based; in short: as §1

SMILES	Ratio Ki (Homo sapiens)	inhibition (Cannabinoid receptor 2 [1])	Ki (Cannabinoid receptor 2 [2]) [µM]	Ki (Cannabinoid receptor 1) [µM]	inhibition (Cannabinoid receptor 2 [3])	Emax (Cannabinoid receptor 2 [4]) [%]	IC50 (Cannabinoid receptor 2 [4]) [µM]	inhibition (Cannabinoid receptor 2 [5])	Emax (Cannabinoid receptor 2 [6]) [%]	PB [7]	Activity (Mus musculus)	inhibition (Cannabinoid receptor 2 [8])
CCCCCCC(C)(C)c1cc(OCCO)c2c(c1)OC(C)(C)c1cn(C)nc1-2	27.2	inactive	0.0398	1.09	–	–	–	–	–	–	–	–
CCCCCCC(C)(C)c1cc(OCCCO)c2c(c1)OC(C)(C)c1cn(CC)nc1-2	> 411	–	0.0974	> 40	Active	–	–	–	–	–	–	–
CCCCCCC(C)(C)c1cc(OC)c2c(c1)OC(C)(C)c1cnoc1-2	> 3100	–	0.0128	> 40	–	101	0.0042	Active	98	Active	Active	Active
CCCCCCC(C)(C)c1cc(OC)c2c(c1)OC(C)(C)c1cn(C)nc1-2	62.6	inactive	0.0664	4.16	–	–	–	–	–	Active	–	–
